Experimental data from ChEMBL document CHEMBL3045713, “The fungicidal terpenoids and essential oil from Litsea cubeba in Tibet” (Molecules, 2010).

What was measured:
Assay type in all cases: functional
Fusarium verticillioides [1] = assay: Fungicidal activity against Fusarium verticillioides assessed as inhibition of mycelium growth at 52 uM at 25 +/- 0.5 degC
Outline: (§1)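 Mycelium growth rate test. Test sample dissolved in acetone and mixed into potato dextrose agar at the stated concentration, then fungal mycelial cakes were placed on the plates. Acetone served as blank and carbendazim as positive control. Plates were incubated at 25 ± 0.5 °C until the blank grew completely. Colony diameters were then measured, and inhibitory ratio was calculated against the blank mean. Three replicates were run.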

Alternaria mali [2] = assay: Fungicidal activity against Alternaria mali assessed as inhibition of mycelium growth at 52 uM at 25 +/- 0.5 degC; outline: as §1
Fusarium oxysporum [3] = assay: Fungicidal activity against Fusarium oxysporum assessed as inhibition of mycelium growth at 52 uM at 25 +/- 0.5 degC; outline: as §1
[4] = tested on: Colletotrichum gloeosporioides; assay: Fungicidal activity against Colletotrichum gloeosporioides assessed as inhibition of mycelium growth at 52 uM at 25 +/- 0.5 degC; outline: as §1
Fusarium graminearum [5] = assay: Fungicidal activity against Fusarium graminearum assessed as inhibition of mycelium growth at 52 uM at 25 +/- 0.5 degC; outline: as §1
Phytophthora infestans [6] = assay: Fungicidal activity against Phytophthora infestans assessed as inhibition of mycelium growth at 52 uM at 25 +/- 0.5 degC; outline: as §1
Botrytis cinerea [7] = assay: Fungicidal activity against Botryotinia fuckeliana assessed as inhibition of mycelium growth at 52 uM at 25 +/- 0.5 degC; outline: as §1
Sclerotinia sclerotiorum [8] = assay: Fungicidal activity against Sclerotinia sclerotiorum assessed as inhibition of mycelium growth at 52 uM at 25 +/- 0.5 degC; outline: as §1
Thanatephorus cucumeris [9] = assay: Fungicidal activity against Thanatephorus cucumeris assessed as inhibition of mycelium growth at 52 uM at 25 +/- 0.5 degC; outline: as §1
Fusarium graminearum [10] = assay: Fungicidal activity against Fusarium graminearum assessed as inhibition of mycelium growth at 272 uM at 25 +/- 0.5 degC; outline: as §1
[11] = tested on: Colletotrichum lindemuthianum; assay: Fungicidal activity against Colletotrichum lindemuthianum assessed as inhibition of mycelium growth at 272 uM at 25 +/- 0.5 degC; outline: as §1
Thanatephorus cucumeris [12] = assay: Fungicidal activity against Thanatephorus cucumeris assessed as inhibition of mycelium growth at 272 uM at 25 +/- 0.5 degC; outline: as §1
Verticillium dahliae = assay: Fungicidal activity against Verticillium dahliae assessed as inhibition of mycelium growth at 272 uM at 25 +/- 0.5 degC; outline: as §1
Fusarium verticillioides [13] = assay: Fungicidal activity against Fusarium verticillioides assessed as inhibition of mycelium growth at 272 uM at 25 +/- 0.5 degC; outline: as §1
Botrytis cinerea [14] = assay: Fungicidal activity against Botryotinia fuckeliana assessed as inhibition of mycelium growth at 272 uM at 25 +/- 0.5 degC; outline: as §1
Alternaria alternata [15] = assay: Fungicidal activity against Alternaria alternata assessed as inhibition of mycelium growth at 272 uM at 25 +/- 0.5 degC; outline: as §1
Phytophthora infestans [16] = assay: Fungicidal activity against Phytophthora infestans assessed as inhibition of mycelium growth at 272 uM at 25 +/- 0.5 degC; outline: as §1
Alternaria mali [17] = assay: Fungicidal activity against Alternaria mali assessed as inhibition of mycelium growth at 272 uM at 25 +/- 0.5 degC; outline: as §1
Sclerotinia sclerotiorum [18] = assay: Fungicidal activity against Sclerotinia sclerotiorum assessed as inhibition of mycelium growth at 272 uM at 25 +/- 0.5 degC; outline: as §1
Fusarium oxysporum [19] = assay: Fungicidal activity against Fusarium oxysporum assessed as inhibition of mycelium growth at 272 uM at 25 +/- 0.5 degC; outline: as §1
[20] = tested on: Colletotrichum gloeosporioides; assay: Fungicidal activity against Colletotrichum gloeosporioides assessed as inhibition of mycelium growth at 272 uM at 25 +/- 0.5 degC; outline: as §1
Pseudocercospora musae [21] = assay: Fungicidal activity against Pseudocercospora musae assessed as inhibition of mycelium growth at 272 uM at 25 +/- 0.5 degC; outline: as §1
Thanatephorus cucumeris [22] = assay: Fungicidal activity against Thanatephorus cucumeris assessed as inhibition of mycelium growth at 588 uM at 25 +/- 0.5 degC; outline: as §1
[23] = tested on: Botryosphaeria berengeriana; assay: Fungicidal activity against Botryosphaeria berengeriana assessed as inhibition of mycelium growth at 588 uM at 25 +/- 0.5 degC; outline: as §1
Sclerotinia sclerotiorum [24] = assay: Fungicidal activity against Sclerotinia sclerotiorum assessed as inhibition of mycelium growth at 588 uM at 25 +/- 0.5 degC; outline: as §1
Pseudocercospora musae [25] = assay: Fungicidal activity against Pseudocercospora musae assessed as inhibition of mycelium growth at 588 uM at 25 +/- 0.5 degC; outline: as §1
Fusarium oxysporum [26] = assay: Fungicidal activity against Fusarium oxysporum assessed as inhibition of mycelium growth at 588 uM at 25 +/- 0.5 degC; outline: as §1
[27] = tested on: Colletotrichum gloeosporioides; assay: Fungicidal activity against Colletotrichum gloeosporioides assessed as inhibition of mycelium growth at 588 uM at 25 +/- 0.5 degC; outline: as §1
Alternaria alternata [28] = assay: Fungicidal activity against Alternaria alternata assessed as inhibition of mycelium growth at 588 uM at 25 +/- 0.5 degC; outline: as §1

Compound: COC(=O)Nc1nc2ccccc2[nH]1 [CARBENDAZIM]
- inhibition at 52 µM (Fusarium verticillioides [1]): 100%
- inhibition at 52 µM (Alternaria mali [2]): 100%
- inhibition at 52 µM (Fusarium oxysporum [3]): 100%
- inhibition at 52 µM [4]: 100%
- inhibition at 52 µM (Fusarium graminearum [5]): 100%
- inhibition at 52 µM (Phytophthora infestans [6]): 100%
- inhibition at 52 µM (Botrytis cinerea [7]): 100%
- inhibition at 52 µM (Sclerotinia sclerotiorum [8]): 100%
- inhibition at 52 µM (Thanatephorus cucumeris [9]): 100%

Compound: CC1=CC(=O)O[C@@H](C(C)(C)O)CC1
- inhibition at 272 µM (Fusarium graminearum [10]): 73.8%
- inhibition at 272 µM [11]: 62.3%
- inhibition at 272 µM (Thanatephorus cucumeris [12]): 80.2%
- inhibition at 272 µM (Verticillium dahliae): 66.6%
- inhibition at 272 µM (Fusarium verticillioides [13]): 55.6%
- inhibition at 272 µM (Botrytis cinerea [14]): 72%
- inhibition at 272 µM (Alternaria alternata [15]): 70.9%
- inhibition at 272 µM (Phytophthora infestans [16]): 66.4%
- inhibition at 272 µM (Alternaria mali [17]): 66%
- inhibition at 272 µM (Sclerotinia sclerotiorum [18]): 81.8%
- inhibition at 272 µM (Fusarium oxysporum [19]): 53.5%
- inhibition at 272 µM [20]: 71.1%
- inhibition at 272 µM (Pseudocercospora musae [21]): 65.5%

Compound: C/C(=C\C=C\C(C)(C)O)C(=O)O [LITSEACUBEBIC ACID]
- inhibition at 588 µM (Thanatephorus cucumeris [22]): 76.8%
- inhibition at 588 µM [23]: 59.2%
- inhibition at 588 µM (Sclerotinia sclerotiorum [24]): 86.7%
- inhibition at 588 µM (Pseudocercospora musae [25]): 78.9%
- inhibition at 588 µM (Fusarium oxysporum [26]): 56.7%
- inhibition at 588 µM [27]: 71.2%
- inhibition at 588 µM (Alternaria alternata [28]): 57.8%
